Experimental data taken from ChEMBL document CHEMBL1124258, “(Imidazo[1,2-a]pyrimidin-2-yl)phenylmethanones and related compounds as potential nonsedative anxiolytics” (J Med Chem, 1988).

What was measured:
[1] = biological target: GABA-A receptor; anion channel; assay: Inhibition of 0.6 nM [3H]flunitrazepam binding to GABA-A central benzodiazepine receptor of rat forebrain membrane
Outline: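 Rat forebrain membranes with [3H]flunitrazepam at 0.6 nM, modified Squires–Braestrup method. IC50 (nM) read from displacement curves of at least four concentrations, each in triplicate.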

Rattus norvegicus [2] = organism: Rattus norvegicus; assay: Minimum Effective Dose (MED) was measured using Food-Conflict test in rats; format: functional; settings: read-out: MED
Outline: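 Male Lister rats on alternating schedule: five 4-min FI30 unpunished and 3-min FR5 punished components (food-motivated). Oral dosing, first at 50 mg/kg in four rats, then at decreasing doses if active until the minimum effective dose was reached.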

Mus musculus [3] = organism: Mus musculus; assay: Muscle relaxation in mice by using Pull-Up test; format: functional
Mus musculus [4] = organism: Mus musculus; assay: Sedative/muscle relaxant effect in mice by using Rotating-Drum test; format: functional
Outline: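 Male CD-1 mice were placed on a rotating drum (3 cm diameter, 16 rev/min) 1 h after dosing. Mean time on the drum for groups of 10 was expressed as a percentage of the control group mean.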

Mus musculus [5] = assay: Anticonvulsant activity in CD-1 mice with 120 mg/kg of leptazol; format: functional
Outline: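 Male CD-1 mice challenged with leptazol at 120 mg/kg, following Everett and Richards. ED50 (mg/kg po) with 95% confidence limits by Litchfield–Wilcoxon where the doses allowed.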

Rattus norvegicus [6] = organism: Rattus norvegicus; assay: Minimum Effective Dose(MED was measured by using Licking-Conflict test in rats; format: functional; settings: read-out: MED
Outline: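 Rats trained to stable suppression of drinking at tone onset. Each session had 1 min unpunished drinking, then a tone lasting through a 3-min punished period.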

Structure (SMILES) | IC50 [1] [nM] | minimal effective dose (Rattus norvegicus [2]) [mg/kg] | ED50 (Mus musculus [3]) [mg/kg] | ED50 (Mus musculus [4]) [mg/kg] | ED50 (Mus musculus [5]) [mg/kg] | minimal effective dose (Rattus norvegicus [6]) [mg/kg]
CCCCc1cc(OC)nc2nc(C(=O)c3ccccc3)cn12 | 340 | 10 |  |  |  | 
COc1cc2nc(C(=O)c3ccccc3)cn2c2ccc(C(C)C)cc12 | 10 | 5 |  |  |  | 
CCc1cn2cc(C(=O)c3ccccc3)nc2nc1OC | 1500 | 5 |  |  |  | 
COc1nc2nc(C(=O)c3ccccc3)cn2c(C)c1CC1CC1 | 30 | 10 |  |  |  | 
COc1nc2nc(C(=O)c3ccccc3)cn2c2c1CCCC2 | 61 | 5 | 500 | 200 | 100 | 5
COc1nc2nc(C(=O)c3ccccc3)cn2c(C)c1OC | 1000 | 5 |  |  |  | 
CSc1cc(C)n2cc(C(=O)c3ccccc3)nc2n1 | 190 | 5 |  |  |  | 
CCOc1nc2nc(C(=O)c3ccccc3)cn2c2c1CCC2 | > 10000 | 50 |  |  |  | 
CCOC(=O)c1cn2c(n1)sc1cc(CC)ccc12 | 4000 |  |  |  |  | 
CCCCc1ccc2c(c1)c(OC)cc1nc(C(=O)c3ccccc3)cn12 | 25 | 10 |  |  |  | 
C=CCc1c(OC)nc2nc(C(=O)c3ccccc3)cn2c1C | 45 | 5 |  | 100 | 54 | 10
CCc1c(OC)nc2nc(C(=O)c3ccccc3)cn2c1C [DIVAPLON] | 56 | 2 | 200 | 200 | 21 | 2
CC(C)OC(=O)c1cn2c(n1)sc1ccccc12 | 160 |  |  |  |  | 
COc1cc2nc(C(=O)c3ccc(Cl)cc3)cn2c2ccccc12 | 96 | > 50 |  |  |  | 
CCOC(=O)c1cn2c(n1)sc1ccccc12 | 120 |  |  |  |  | 
C=CCc1c(SC)nc2nc(C(=O)c3ccccc3)cn2c1C | 8 | 5 |  |  |  | 
COc1cc2nc(C(=O)c3cccs3)cn2c2ccccc12 | 24 | > 50 |  |  |  | 
C=CCc1c(OC)nc2nc(C(=O)c3ccccc3)cn2c1CC | 42 | 10 |  |  |  | 
COc1cc2nc(C(=O)c3ccccc3)cn2c2ccc(F)cc12 | 20 | 10 |  |  |  | 
COc1cc2nc(C(=O)c3ccccc3)cn2c2ccc(C)cc12 | 21 | 5 |  |  |  | 
COc1cc2nc(C(=O)c3ccccc3)cn2c2ccccc12 | 57 | 5 |  |  |  | 
CCc1ccc2c(c1)c(OC)cc1nc(C(=O)c3ccccn3)cn12 | 9 | 5 |  |  |  | 
CCOc1nc2nc(C(=O)c3ccccc3)cn2c2c1CCCCC2 | 4000 | 5 |  |  |  | 

Structure (SMILES) | IC50 [1] [nM] | minimal effective dose (Rattus norvegicus [2]) [mg/kg] | ED50 (Mus musculus [3]) [mg/kg] | ED50 (Mus musculus [4]) [mg/kg] | ED50 (Mus musculus [5]) [mg/kg] | minimal effective dose (Rattus norvegicus [6]) [mg/kg]
COC(=O)c1cn2c(n1)sc1ccccc12 | 60 |  |  |  |  | 
COc1ccc(C(=O)c2cn3c(cc(OC)c4ccccc43)n2)cc1 | 37 | > 50 |  |  |  | 
CCCc1c(OC)nc2nc(C(=O)c3ccccc3)cn2c1CC | 34 | 10 |  |  |  | 
COc1nc2nc(C(=O)c3ccccc3)cn2c2c1CSC2 | 430 | > 50 |  |  |  | 
COc1nc2nc(C(=O)c3ccccc3)cn2c2c1CCCCC2 | 125 | 10 |  |  |  | 
O=C(OCc1ccccc1)c1cn2c(n1)sc1ccccc12 | 50 |  |  |  |  | 
CCCC(=O)c1cn2c(cc(OC)c3cc(CC)ccc32)n1 | 535 | 20 |  |  |  | 
CCc1ccc2c(c1)c(OC)c(C)c1nc(C(=O)c3ccccc3)cn12 | 7 | 2 |  |  |  | 
CCSc1nc2nc(C(=O)c3ccccc3)cn2c2c1CCC2 | 1850 | 50 |  |  |  | 
CCOC(=O)Cc1cn2c(n1)sc1ccccc12 | > 10 |  |  |  |  | 
CCc1c(SC)nc2nc(C(=O)c3ccccc3)cn2c1C | 12 | 2 | 200 | 100 | 12.5 | 2
O=C(O)c1cn2c(n1)sc1ccccc12 | > 10 |  |  |  |  | 
CCOC(=O)N1Cc2c(OC)nc3nc(C(=O)c4ccccc4)cn3c2C1 | 10000 | 50 |  |  |  | 
CCc1ccc2c(c1)c(OC)c(CC)c1nc(C(=O)c3ccccc3)cn12 | 135 | 20 |  |  |  | 
CSc1nc2nc(C(=O)c3ccccc3)cn2c2c1CSCC2 | 24 | 50 |  |  |  | 
CCc1ccc2c(c1)c(OC)cc1nc(C(C)=O)cn12 | 1300 | 20 |  |  |  | 
CSc1nc2nc(C(=O)c3ccccc3)cn2c2c1CCCC2 | 9 | 10 |  |  |  | 
CSc1nc2nc(C(=O)c3ccccc3)cn2c2c1CCC2 | 35 | 2 |  |  |  | 
CCc1c(OC)nc2nc(C(=O)c3ccccc3)cn2c1CC | 107 | 2 |  |  |  | 
CCCOC(=O)c1cn2c(n1)sc1ccccc12 | 470 |  |  |  |  | 
CCCc1c(OC)nc2nc(C(=O)c3ccccc3)cn2c1C | 85 | 5 | 100 | 100 | 200 | 5
CCc1ccc2c(c1)c(OC)cc1nc(C(=O)c3ccccc3)cn12 | 14 | 5 | 640 | 22.5 | 3.2 | 2
CCOc1nc2nc(C(=O)c3ccccc3)cn2c2c1CSCC2 | > 10000 | > 50 |  |  |  | 

Structure (SMILES) | IC50 [1] [nM] | minimal effective dose (Rattus norvegicus [2]) [mg/kg] | ED50 (Mus musculus [3]) [mg/kg] | ED50 (Mus musculus [4]) [mg/kg] | ED50 (Mus musculus [5]) [mg/kg] | minimal effective dose (Rattus norvegicus [6]) [mg/kg]
COc1nc2nc(C(=O)c3ccccc3)cn2c2c1CSCC2 | 185 | 20 |  |  |  | 
COc1nc2nc(C(=O)c3ccccc3)cn2c2c1CCC2 | 200 | 20 |  |  |  | 
CCCc1cc(OC)nc2nc(C(=O)c3ccccc3)cn12 | 535 | 1 |  |  |  | 
CC1(C)COC(c2cn3c(n2)sc2ccccc23)=N1 | > 10000 |  |  |  |  | 
O=C(OC1CCCCC1)c1cn2c(n1)sc1ccccc12 | 7100 |  |  |  |  | 
CCCc1cc(SC)nc2nc(C(=O)c3ccccc3)cn12 | 89 | 10 |  |  |  | 
CCCc1c(SC)nc2nc(C(=O)c3ccccc3)cn2c1CC | 47 | 10 |  |  |  | 
CCOc1nc2nc(C(=O)c3ccccc3)cn2c2c1CCCC2 | 2000 | > 50 |  |  |  | 
CCCCc1c(OC)nc2nc(C(=O)c3ccccc3)cn2c1C | 42 | 2 |  |  |  | 
COc1cc(C)n2cc(C(=O)c3ccccc3)nc2n1 | 800 | 5 |  |  |  | 
COc1cc2nc(C(=O)c3ccc(C)cc3)cn2c2ccccc12 | 19 | > 50 |  |  |  | 
CCc1cc(OC)nc2nc(C(=O)c3ccccc3)cn12 | 295 | 2 |  |  |  | 
COc1cc2nc(C(=O)c3ccccc3)cn2c2cc(C)c(C)cc12 | 100 | 5 |  |  |  | 
CCCc1ccc2c(c1)c(OC)cc1nc(C(=O)c3ccccc3)cn12 | 16 | 2 |  |  |  | 
O=C(Nc1nccs1)c1cn2c(n1)sc1ccccc12 | > 10 |  |  |  |  | 
O=C(Nc1cccc(Cl)c1)c1cn2c(n1)sc1ccccc12 | > 10000 |  |  |  |  | 
COc1nc2nc(C(=O)c3ccccc3)cn2c2c1CCC(C)C2 (stereo not given) | 135 | 10 |  |  |  | 
CSc1nc2nc(C(=O)c3ccccc3)cn2c2c1CCC(C)C2 (stereo not given) | 76 | 50 |  |  |  | 
CCc1ccc2c(c1)sc1nc(C(=O)c3ccccc3)cn12 | 740 |  |  |  |  | 
CNC1=Nc2ccc(Cl)cc2C(c2ccccc2)=[N+]([O-])C1 [CHLORDIAZEPOXIDE] |  | 5 | 16 | 6.8 | 1.9 | 2
O=C(c1ccccc1)c1cn2c(n1)sc1ccccc12 | 85 |  |  |  |  | 
CCCCc1c(OC)nc2nc(C(=O)c3ccccc3)cn2c1CC | 34 | 10 |  |  |  | 
CCC(=O)c1cn2c(cc(OC)c3cc(CC)ccc32)n1 | 135 | 10 |  |  |  | 
